Assay outcomes (PubChem BioAssay)
KLF5 inh – inhibitors of KLF5 expression; DLD-1 KLF5 promoter-luciferase reporter, luminescence; 290,000 compounds, 0.23% hits; AID 1700; inhibition, % at 5 µM;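 active means inhibition above a per-plate limit of that plate's mean compound inhibition plus 3 SD, cut at about 60% in these data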;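 further: 0% = DMSO wells and 100% = LY294002 at 200 µM; higher means less KLF5 promoter-driven luciferase light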
Ba/F3 V617F tox – reduce viability of Ba/F3 cells dependent on JAK2V617F | Ba/F3 EpoR-JAK2V617F viability, ATP luminescence | inhibition, % at 5.6 µM | 220,000 compounds, 1.1% hits | AID 1446;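 active means inhibition above the campaign mean plus 3 SD over all tested compounds, cut at about 24% in these data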;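 further: cytokine-independent growth of Ba/F3 cells driven by EpoR plus mutant JAK2; 0% = DMSO-treated cells and 100% = JAK inhibitor I control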
MT stabilizer – stabilizes microtubules in HeLa cells | HeLa tubulin immunostaining HCS, 24 h; share of cells brighter than vehicle mean+2SD | % tubulin-high responders, % at 10 µM | 200,000 compounds, 0.83% hits | AID 2205;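 active means plate Z-score above 3 for both tubulin-high and condensed-nucleus cell shares, with cell loss under 80%, at 10 µM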;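 further: anti alpha tubulin signal scored within the nucleus-defined area of each cell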
IEC-6 cytotox – counter-screen for KLF5 inhibitors: cytotoxicity in IEC-6 cells; IEC-6 cytotoxicity, luminescence viability; inhibition, % at 5 µM; 290,000 compounds, 0.78% hits; AID 1825; in the data active means inhibition above about 22%;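 further: 0% = plate median of test compound wells and 100% = cytotoxic reference compound wells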
b-catenin transl – alters nuclear translocation of beta-catenin in HeLa cells; nuclear translocation activity, % at 5 µM; 190,000 compounds, 0.3% hits; immunofluorescence imaging;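 active means nuclear translocation activity above 50% at 5 µM, with a well cell count of 50 or more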;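 further: per-cell ratio of nuclear to cytoplasmic median beta-catenin stain intensity; plate controls were DMSO negative control for no effect and GSK-3 inhibitor IX positive control for full effect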
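Test system: HeLa cells, endogenous beta-catenin; Compound: single 5 µM dose plus 0.02–20 µM confirmation series; Times: compound exposure 24 h at 37°C; Signal: fluorescence imaging of beta-catenin antibody stain plus DAPI; Read-out: % activation, nuclear-to-cytoplasmic median beta-catenin signal ratio per cell.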
BaF3 parental – parental Ba/F3 viability inhibition as JAK2V617F counter-screen. CellTiter-Glo ATP luminescence. inhibition, % at 5.6 µM. 220,000 compounds, 1.1% hits. AID 1486;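 active means inhibition above a per-campaign cutoff, the mean inhibition of all tested compounds plus 3 SD, cut at about 27% in these data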;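 further: 0% = DMSO wells and 100% = JAK Inhibitor I control wells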
* marks the source's active call; other numbers are inactive results; · = no result shown. The list is not random: actives were taken first. Their share in the collection is about 2.1%.

SMILES	KLF5 inh	Ba/F3 V617F tox	MT stabilizer	IEC-6 cytotox	b-catenin transl	BaF3 parental
Cc1ccc(CC(=O)NCCC(=O)O)cc1	-16	-2	·	-1	1	-1
O=C(c1cc(-c2cccs2)nc2ccccc12)N1CCN(c2ccccc2)CC1	0	8	19*	2	25	12
Cn1nc(CC(=O)Nc2ccc3c(c2)OCCO3)c2ccccc2c1=O	18	48*	4	8	·	53*
C=CCN1CC(O)=C(c2ccccc2)C1=N	-50	-4	34*	1	5	2
COc1cc(/C=N/NC(=O)c2ccccc2Cl)ccc1Oc1ccc([N+](=O)[O-])cn1	-4	-3	17*	8	2	-1
CCOc1ccc2c(c1)[N+](C)(C)C(C)(C)C=C2C	-30	54*	4	5	1	60*
CCCn1c2c(c(O)c(C(=O)Nc3nc4ccccc4s3)c1=O)CCCC2	-21	5	2	5	1	81*
CCOC(=O)c1cnc2ccc(OCC)cc2c1NCc1cccnc1	-27	16	3	6	1	0
CN(Cc1ccccc1)C(=O)c1ccccc1-c1ccccc1	-14	1	2	7	-2	-1
O=C(COc1ccccc1Br)Nc1ccc2c(c1)OCCCO2	-153	·	·	-4	·	·
N=c1c2c(n(Cc3ccc(Cl)cc3)c3c1CCC3)CCC2	38	95*	2	6	·	73*
O=C(NC1CCCC1)C1CCCN(S(=O)(=O)c2ccc(F)cc2)C1 (configuration not stated)	-2	·	·	7	·	·
CCN1CCN(CCCN(Cc2ccco2)C(=S)Nc2ccc(Cl)cc2)CC1	-6	36*	4	-2	0	29*
OCCNc1c2ccccc2nc2c(F)c(F)c(F)c(F)c12	-12	2	2	11	56*	9
Cc1nn(-c2ccccc2)c(C)c1/C=N/NC(=O)c1cc(-c2ccc(Cl)s2)[nH]n1	-13	-1	16*	-4	119*	5
O=C(CS(=O)c1ccc(C(F)(F)F)cc1[N+](=O)[O-])Oc1ccccc1 (configuration not stated)	-18	53*	3	16	·	48*
Cc1ccc(S(=O)(=O)Cc2ccc(C(=O)N3CCN(c4cc(C)ccc4C)CC3)o2)cc1	-2	4	29*	5	-3	6
C=CCN1C(=O)C(Cc2cccc(Cl)c2)SC1=Nc1ccc(C(=O)O)cc1 (configuration not stated)	-9	0	4	-4	-2	6
CC(C)(C)c1cc(CCC(=O)N2CCNCC2)c(C(C)(C)C)cc1O	-38	1	4	2	1	4
COc1cc(C(=O)Nc2ccc(N(C)C)cc2)cc(OC)c1OC	-40	-1	26*	7	36	3
Cc1cc(=O)oc2cc(OCC3CC(c4ccc(Br)cc4)=NO3)ccc12 (configuration not stated)	-27	-5	20*	2	0	3
Cc1ccc(N2CCN(S(=O)(=O)N3CCCCC3)CC2)c(C)c1	-10	-4	4	6	0	0
Cc1ccc(C(=O)NC2CCc3ccccc3C2=O)cc1 (configuration not stated)	-87	3	3	6	-1	6
Cc1sc2ncn(CC(=O)N3CCN(c4ccc(F)cc4)CC3)c(=O)c2c1S(=O)(=O)N1CCOCC1	-42	·	·	-4	·	·
Fc1cccc(F)c1-n1c(CN2CCCCC2)csc1=S	9	3	16*	4	-2	1
SMILES	KLF5 inh	Ba/F3 V617F tox	MT stabilizer	IEC-6 cytotox	b-catenin transl	BaF3 parental
CCn1c(SCC(=O)N2CCCCC2)nc2c(c1=O)SCC2	-7	·	·	3	·	·
Cc1ccccc1CN1CCCC(C(=O)Nc2ccccc2Oc2cccnc2)C1 (configuration not stated)	-30	·	·	-2	·	·
Cc1cccc(N=Nc2ccc(O)c3ncccc23)c1	16	1	5	3	2	1
Cc1ccc(-n2ccn(CC(=O)NCCc3ccccc3)c(=O)c2=O)cc1C	-20	·	·	-5	·	·
Cc1ccc(N2CCN(C(=O)c3ccccc3)CC2)c(C)c1	-18	2	5	1	·	3
CCOC(=O)C(CC)n1cnc2c(nnn2-c2ccc(F)cc2)c1=O (configuration not stated)	-10	·	·	-3	·	·
CCOc1ccc(C2c3[nH]c4ccccc4c3CCN2CCCn2cccn2)cc1 (configuration not stated)	16	2	3	8	2	10
CCN(CC(=O)Nc1ccccc1-c1ccccc1)Cc1nc2ccccc2c(=O)[nH]1	7	-2	25*	12	20	8
O=C(NCCc1ccccc1)C1CCN(S(=O)(=O)N2CCOCC2)CC1	-50	·	·	2	·	·
COc1ccc(/C=N/NC(=O)c2ccccc2O)cc1Cn1cc([N+](=O)[O-])cn1	-11	-3	·	-5	1	-2
Cc1nn(-c2ccccc2)c(C)c1NC(=O)c1cccs1	-26	-1	41*	2	·	1
COc1ccc(C(=O)Nc2ccc3ccccc3c2)cc1OC	-190	·	·	8	·	·
O=C(O)c1ccc(CSc2nnnn2-c2ccc(F)cc2)cc1	-23	·	·	-2	·	·
C/C(=N\Nc1nnc(C)c(=O)[nH]1)C(=O)O	-10	-1	2	-11	0	3
COc1cc2c(cc1OC)CN(C(=O)CNS(=O)(=O)c1ccc(C)c(C)c1)CC2	-9	·	·	4	·	·
Cc1cc(C)cc(NC(=S)NCCN(C2CCCCC2)C2CCCC2)c1	-6	7	3	10	0	72*
Cc1c(C(=O)C(=O)N2CCCc3ccccc32)c2ccccc2n1C	-8	-3	30*	3	1	0
CCC1S/C(=C(\C#N)C(=O)NCc2ccco2)N(c2ccc(F)cc2)C1=O (configuration not stated)	-21	4	3	-8	-2	33*
COc1cc(C(=O)O/N=C2\C=CC(=O)C(C)=C2)cc(OC)c1OC	-17	49*	2	-2	2	32*
Cc1ccc([N+](=O)[O-])c(C)[n+]1C	-26	8	2	0	0	9
Cc1ccc(C(=O)CSc2nc3ccccc3c(=O)[nH]2)cc1C	-10	-2	3	21	-1	1
Cc1nc2ncccn2c1-c1csc(Nc2ccccc2)n1	-29	-1	19*	4	5	2
COc1ccc(S(=O)(=O)Nc2cc3c(cc2C(C)=O)OCO3)cc1	-23	0	42*	-8	1	9
COc1cc(/C=C/C(=O)N2CCCc3ccccc32)cc(OC)c1OC	-8	-2	3	9	·	9
COc1ccc(/C=N/OC(=O)Nc2ccccc2OC)cc1	-66	10	19*	35*	-1	9
CN1/C(=C\C=C(/C#N)C(=O)Nc2ccccc2F)C(C)(C)c2ccccc21	-39	-1	2	1	2	7
Oc1oc(-c2ccco2)nc1C=Nc1cccc(Cl)c1	-19	-1	7	0	-7	8
CCCCOc1ccc(CN(C)c2ncnc(N)n2)cc1	-22	-2	23*	1	27	2
